# Active and inactive are the calls of the source. The calls are words filed in the database; no cut-off is given here.
# Assays:
# [1] = test system: Mycobacterium tuberculosis; test: Antitubercular activity against Mycobacterium tuberculosis H37Rv assessed as inhibition of microbial growth at 6.25 ug/mL; format: functional
# SR = test: Cytotoxicity against human SR cells; format: functional, cell-based
# Procedure, shortened: (§1)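 Tested in vitro in the NCI 60 human tumour cell-line panel, with the screen run at the National Cancer Institute. Growth inhibition was read for each line and reported as IC50 in µg/mL.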
# MOLT-4 = test: Cytotoxicity against human MOLT4 cells; format: functional, cell-based; procedure, shortened: as §1
# NCI-H322M = test: Cytotoxicity against human NCI-H322M cells; format: functional, cell-based; procedure, shortened: as §1
# TK-10 = test: Cytotoxicity against human TK10 cells; format: functional, cell-based; procedure, shortened: as §1
# CAKI-1 = test: Cytotoxicity against human Caki1 cells; format: functional, cell-based; procedure, shortened: as §1
# A498 = test: Cytotoxicity against human A498 cells; format: functional, cell-based; procedure, shortened: as §1
# ACHN = test: Cytotoxicity against human ACHN cells; format: functional, cell-based; procedure, shortened: as §1
smiles,measurement,setting,value
C=C1C(=O)O[C@H]2C(=O)[C@H](C)CCC[C@](C)(OO)/C=C/C[C@@]3(C)O[C@@H]3C[C@@H]12 [UPROLIDE H],inhibition,[1],inactive
same,IC50,SR,0.07 µg/mL
same,IC50,MOLT-4,0.01 µg/mL
C=C1C(=O)O[C@H]2C(=O)[C@H](C)CCC/C(C)=C/CC[C@@]3(C)O[C@@H]3C[C@@H]12,IC50,NCI-H322M,0.9 µg/mL
same,IC50,TK-10,0.13 µg/mL
C=C1C(=O)OC2C(=O)[C@H](C)CCC/C(C)=C/CC[C@@]3(C)O[C@@H]3C[C@@H]12 (stereo not given in full),inhibition,[1],inactive
C=C[C@H]1CC[C@H]2[C@@H]3CC=C4C[C@@H](O[C@@H]5OC[C@@H](O)[C@H](O)[C@H]5O)CC[C@]4(C)[C@H]3CC[C@]12C,inhibition at 6.25 µg/mL,[1],52%
same,IC50,CAKI-1,6.6 µg/mL
same,IC50,A498,4.2 µg/mL
same,IC50,ACHN,2.8 µg/mL

# Reference: ChEMBL document CHEMBL1150625, “New terpenoid constituents from Eunicea pinta” (J Nat Prod, 2002)
